In test [1] the target is T1, 3-phosphoinositide-dependent protein kinase 1 (Homo sapiens) (UniProt O15530).
T1 sequence (whole entry): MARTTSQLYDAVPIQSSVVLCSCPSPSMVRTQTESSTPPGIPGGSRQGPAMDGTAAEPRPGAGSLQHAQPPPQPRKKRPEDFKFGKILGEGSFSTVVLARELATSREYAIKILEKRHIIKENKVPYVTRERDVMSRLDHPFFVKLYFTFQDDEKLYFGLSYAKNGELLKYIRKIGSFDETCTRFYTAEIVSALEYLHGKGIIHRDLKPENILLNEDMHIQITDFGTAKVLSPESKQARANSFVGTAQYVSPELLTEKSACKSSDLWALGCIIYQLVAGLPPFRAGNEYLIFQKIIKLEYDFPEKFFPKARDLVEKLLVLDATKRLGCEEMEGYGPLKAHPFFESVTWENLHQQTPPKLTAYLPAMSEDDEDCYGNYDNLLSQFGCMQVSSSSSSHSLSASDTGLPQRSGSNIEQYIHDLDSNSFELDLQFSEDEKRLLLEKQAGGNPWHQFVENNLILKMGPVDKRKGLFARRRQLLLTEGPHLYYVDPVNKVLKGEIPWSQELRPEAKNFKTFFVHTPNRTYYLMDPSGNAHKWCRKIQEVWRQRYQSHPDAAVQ
As to the kind of experiment: Inhibition of PDK2 in human PC3 cells assessed as Akt Thr-308 dephosphorylation by Western blot analysis. In kind it is functional, cell-based. The conditions noted are these: PC-3. The method, boiled down:
(§1)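 Cells exposed 24 h in 5% FBS medium, final DMSO 0.1%; lysed in 1% SDS/10 mM EDTA/50 mM Tris pH 8.1, equal protein on SDS-PAGE, nitrocellulose, primary antibody 1:1000 at 4°C for 2 h, HRP secondary 1:5000, ECL detection; blots representative of three independent experiments.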

Test [2] deals with 3-phosphoinositide dependent protein kinase-2, PDK2. As to the kind of experiment: Inhibition of PDK2 in human PC3 cells assessed as Akt Ser-473 dephosphorylation by Western blot analysis. The format is functional, cell-based. The conditions noted are these: PC-3. The procedure, abridged: as §1

Active and inactive are the calls of the source. The rule behind the calls is not given here.

As for `NC(=O)c1ccc(C(=O)N2CCN(c3ccc(-n4nc(C(F)(F)F)cc4-c4ccc5c(ccc6ccccc65)c4)cc3)CC2)cc1`, the inhibition result in test [1] and in test [2] was “inactive” each time.
As to `FC(F)(F)c1ccc(-c2ccc(-c3cc(C(F)(F)F)nn3-c3ccc(N4CCNCC4)cc3)cc2)cc1`, the inhibition entry in test [1] and in test [2] was “inactive” in each case.
Turning to `NCCCC[C@@H](N)C(=O)Nc1ccc(-n2nc(C(F)(F)F)cc2-c2ccc3c(ccc4ccccc43)c2)cc1`, the inhibition entry in test [1] and in test [2] was “inactive” in each case.
As for `Nc1ccc(C(=O)N2CCN(c3ccc(-n4nc(C(F)(F)F)cc4-c4ccc5c(ccc6ccccc65)c4)cc3)CC2)cc1`, the inhibition result in test [1] and in test [2] was “inactive” throughout.
Consider `O=C(Nc1ccc(-n2nc(C(F)(F)F)cc2-c2ccc3c(ccc4ccccc43)c2)cc1)N1CCOCC1`, for which the inhibition result in test [1] and in test [2] was “inactive” each time.
On to `NCCCC[C@H](N)C(=O)Nc1ccc(-n2nc(C(F)(F)F)cc2-c2ccc3c(ccc4ccccc43)c2)cc1`, for which the inhibition entry in test [1] and in test [2] was “inactive” throughout.
On to `O=C1CCC(=O)N1c1ccc(-n2nc(C(F)(F)F)cc2-c2ccc3c(ccc4ccccc43)c2)cc1`, for which the inhibition result in test [1] and in test [2] was “inactive” throughout.
Turning to `CC(C)NC(=O)CCc1cc(-c2ccc(-c3ccc(C(F)(F)F)cc3)cc2)n(-c2ccc(NC(=O)CCN)cc2)n1`, the inhibition result in test [1] and in test [2] was “inactive” in each case.

For the origin of these results see ChEMBL document CHEMBL1828498, “Identification and characterization of a novel integrin-linked kinase inhibitor” (J Med Chem, 2011).
